Data taken from ChEMBL document CHEMBL1154414, “In vitro and in vivo activities of T-705 against arenavirus and bunyavirus infections” (Antimicrob Agents Chemother, 2007).

Columns and labels:
Punta Toro virus [1] = assay: Antiviral activity against 500 PFU Punta Toro virus Adames infected C57BL/6 mouse assessed as mean viral titer per 0.1 mL of serum at 10 mg/kg, po twice daily administered 24 hrs post viral challenge measured on day 3 of viral infection; type: functional
Procedure, shortened: (§1)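 Mice were infected subcutaneously with PTV and dosed by oral gavage twice daily; 5 per group (10 placebo) were killed on day 3 or 4. Liver homogenate or serum was serially diluted onto triplicate LLC-MK2 monolayers, and CPE was read 6–8 days later. 50% endpoints gave log10 CCID50 per 0.1 g liver or 0.1 ml serum. Detection range was 2.8–9.5; undetectable samples were assigned <2.8.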

Punta Toro virus [2] = assay: Antiviral activity against 5000 PFU Punta Toro virus Adames infected C57BL/6 mouse assessed as animals with detectable virus level in liver at 10 mg/kg, po twice daily administered 24 hrs post viral challenge measured on day 3 of viral infection; type: functional; procedure, shortened: as §1
Punta Toro virus [3] = assay: Antiviral activity against 50 PFU Punta Toro virus Adames infected C57BL/6 mouse assessed as mean serum ALT levels at 10 mg/kg, po twice daily administered 24 hrs post viral challenge measured on day 3 of viral infection; type: functional
Procedure, shortened: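 Subcutaneous PTV infection was followed by oral gavage twice daily with drug suspended in 0.4% CMC. Serum was collected from 5 sacrificed mice per group (10 placebo) on day 3 or 4. ALT activity was measured by kinetic assay, and sham-infected mice set the baselines.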

Punta Toro virus [4] = assay: Antiviral activity against 5000 PFU Punta Toro virus Adames infected C57BL/6 mouse assessed as animals with detectable virus level in serum at 10 mg/kg, po twice daily administered 24 hrs post viral challenge measured on day 3 of viral infection; type: functional; procedure, shortened: as §1
Punta Toro virus [5] = assay: Antiviral activity against 50 PFU Punta Toro virus Adames infected C57BL/6 mouse assessed as mean viral titer per 0.1 g of liver at 10 mg/kg, po twice daily administered 24 hrs post viral challenge measured on day 3 of viral infection; type: functional
Procedure, shortened: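 Mice were infected subcutaneously with PTV and dosed by oral gavage twice daily with drug in 0.4% CMC. Five per group (10 placebo) were sacrificed on day 3 or 4. Serially diluted liver homogenate or serum went into triplicate LLC-MK2 wells, and CPE 50% endpoints were read at 6–8 days. The range was 2.8–9.5 log10 CCID50/0.1 g or 0.1 ml, with undetectable samples set to 2.8 and saturated samples to 9.5.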

Punta Toro virus [6] = assay: Antiviral activity against 500 PFU Punta Toro virus Adames infected C57BL/6 mouse assessed as animals with detectable virus level in serum at 10 mg/kg, po twice daily administered 24 hrs post viral challenge measured on day 3 of viral infection; type: functional
Procedure, shortened: (§2)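 T-705 was suspended in 0.4% carboxymethylcellulose and given by oral gavage twice daily. Mice were infected subcutaneously with PTV. Five mice per group (10 placebo) were sacrificed on day 3 or 4. Liver homogenate or serum was serially diluted onto triplicate LLC-MK2 monolayers, and CPE was read at 6–8 days. The detection limit was 2.8 log10 CCID50 per 0.1 g liver or 0.1 ml serum.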

Tacaribe virus = assay: Antiviral activity against Tacaribe virus TRVL11573 in Vero cells assessed as inhibition of virus-induced visual cytopathic effect after 7 to 8 days; type: functional, organism-based; details: Mammarenavirus tacaribeense
Procedure, shortened: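 Subconfluent (50-70%) Vero cells were infected with virus in 2% FBS medium at the CCID50 giving maximal CPE. Half-log drug dilutions were added at infection. EC50 was obtained by regression analysis.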

Pichinde virus [7] = assay: Antiviral activity against Pichinde virus An 4763 infected Syrian golden hamster assessed as animals with detectable virus level in liver at 20 mg/kg, po twice daily for 7 days administered 24 hrs post viral-challenge measured on day 7 of viral infection; type: functional
Procedure, shortened: (§3)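 Hamsters (groups of 15, placebo 25-30) were dosed orally by gavage twice daily (drug suspended in 0.4% CMC) after bilateral intraperitoneal challenge with 65 PFU. Five per group were killed on day 7. Liver homogenate or serum was serially diluted onto triplicate B-SC-1 wells, CPE was read at 6-8 days, and the 50% endpoint was taken. Range was 2.8-9.5 log10 CCID50/0.1 g or 0.1 ml, with undetectable assigned <2.8.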

Pichinde virus [8] = assay: Antiviral activity against Pichinde virus An 4763 infected Syrian golden hamster assessed as mean serum ALT levels at 20 mg/kg, po twice daily for 7 days administered 24 hrs post viral-challenge measured on day 7 of viral infection; type: functional
Procedure, shortened: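 Hamsters were challenged intraperitoneally (bilateral, 65 PFU) and given twice-daily oral gavage doses (0.4% CMC vehicle). Five per group were sacrificed on day 7 and serum was collected. Serum ALT activity was measured by kinetic assay. Three sham-infected animals set the baselines.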

Punta Toro virus [9] = assay: Antiviral activity against Punta Toro virus Adames assessed as inhibition of virus-induced visual cytopathic effect after 3 to 5 days; type: functional, organism-based
Procedure, shortened: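 Virus in medium with 2% FBS was used at the CCID50 that gave maximal CPE. Half-log drug dilutions (DMSO stock, ≤1% DMSO at the top concentration) were added at infection. EC50 was derived by regression analysis.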

Punta Toro virus [10] = assay: Antiviral activity against 5000 PFU Punta Toro virus Adames infected C57BL/6 mouse assessed as mean serum ALT levels at 30 mg/kg, po twice daily administered 24 hrs post viral challenge measured on day 3 of viral infection; type: functional
Procedure, shortened: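 C57BL/6 mice received subcutaneous PTV, then oral gavage twice daily for 5–7 days. T-705 was given in 0.4% CMC and ribavirin in saline. Five mice per group (10 placebo) were killed on day 3 or 4, and serum was collected. ALT activity was measured by kinetic assay. Three sham-infected mice set baselines.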

Pichinde virus [11] = assay: Antiviral activity against Pichinde virus An 4763 infected Syrian golden hamster assessed as mean viral titer per 0.1 mL of serum at 20 mg/kg, po twice daily for 7 days administered 72 hrs post viral-challenge measured on day 7 of viral infection; type: functional; procedure, shortened: as §3
Pichinde virus [12] = assay: Antiviral activity against Pichinde virus An 4763 infected Syrian golden hamster assessed as survival at 50 mg/kg, po twice daily for 7 days administered 72 hrs post viral-challenge; type: functional
Procedure, shortened: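 Groups of 15 hamsters (placebo 25-30) were challenged intraperitoneally (bilateral, 65 PFU) and dosed twice daily by oral gavage in 0.4% CMC for 5 to 7 days.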

Punta Toro virus [13] = assay: Antiviral activity against 500 PFU Punta Toro virus Adames infected C57BL/6 mouse assessed as animals with detectable virus level in liver at 30 mg/kg, po twice daily administered 24 hrs post viral challenge measured on day 3 of viral infection; type: functional; procedure, shortened: as §2
Pichinde virus [14] = assay: Antiviral activity against Pichinde virus An 4763 infected Syrian golden hamster assessed as mean viral titer per 0.1 g of liver at 50 mg/kg, po twice daily for 7 days administered 24 hrs post viral-challenge measured on day 7 of viral infection; type: functional; procedure, shortened: as §3
Pichinde virus [15] = assay: Antiviral activity against Pichinde virus An 4763 infected Syrian golden hamster assessed as mean viral titer per 0.1 g of liver at 20 mg/kg, po twice daily for 7 days administered 24 hrs post viral-challenge measured on day 7 of viral infection; type: functional; procedure, shortened: as §3
Punta Toro virus [16] = assay: Antiviral activity against 500 PFU Punta Toro virus Adames infected C57BL/6 mouse assessed as animals with detectable virus level in liver at 10 mg/kg, po twice daily administered 24 hrs post viral challenge measured on day 3 of viral infection; type: functional; procedure, shortened: as §2
Junin virus = assay: Antiviral activity against Junin virus Candid-1 in Vero cells assessed as inhibition of virus-induced visual cytopathic effect after 7 to 8 days; type: functional, organism-based; details: Mammarenavirus juninense, Candid-1, Vero

Q: What does the source list for `NC(=O)c1nc(F)cnc1O` [FAVIPIRAVIR]?
A: log10CCID50 (Punta Toro virus [1]): 7.1; Activity (Punta Toro virus [2]): 20%; Activity (Punta Toro virus [3]): 3273 IU/L; Activity (Punta Toro virus [4]): 80%; log10CCID50 (Punta Toro virus [5]): <2.8; Activity (Punta Toro virus [6]): 100%; EC50 (Tacaribe virus): 6 µM; Activity (Pichinde virus [7]): 100%; Activity (Pichinde virus [8]): 1583 IU/L; EC50 (Punta Toro virus [9]): 191 µM; Activity (Punta Toro virus [10]): 521 IU/L; log10CCID50 (Pichinde virus [11]): >8.6; Efficacy (Pichinde virus [12]): 60%; Activity (Punta Toro virus [13]): 60%; log10CCID50 (Pichinde virus [14]): 5.7; log10CCID50 (Pichinde virus [15]): >8.4; Activity (Punta Toro virus [16]): 0%; EC50 (Junin virus): 5 µM

Q: With `NC(=O)c1ncn([C@@H]2O[C@H](CO)[C@@H](O)[C@H]2O)n1` [RIBAVIRIN] as the compound, how does the log10CCID50 (Punta Toro virus [1]) read?
A: Its log10CCID50 is 6.7.

Q: And the Activity (Punta Toro virus [2])?
A: The Activity was 0%.

Q: And the Activity (Punta Toro virus [3])?
A: Its Activity is 846 IU/L.

Q: And the Activity (Punta Toro virus [4])?
A: The Activity was 100%.

Q: What about the log10CCID50 (Punta Toro virus [5]) of the same compound?
A: The log10CCID50 was less than 3.3.

Q: What about the Activity (Punta Toro virus [6]) of the same compound?
A: Its Activity is 100%.

Q: And the EC50 (Tacaribe virus)?
A: Its EC50 is 10 µM.

Q: And the Activity (Pichinde virus [7])?
A: Its Activity is 100%.

Q: What about the Activity (Pichinde virus [8]) of the same compound?
A: Its Activity is 24 IU/L.

Q: What about the EC50 (Punta Toro virus [9]) of the same compound?
A: Its EC50 is 172 µM.

Q: And the Activity (Punta Toro virus [10])?
A: Its Activity is 1491 IU/L.

Q: And the log10CCID50 (Pichinde virus [11])?
A: The log10CCID50 was 6.8.

Q: What about the Efficacy (Pichinde virus [12]) of the same compound?
A: Its Efficacy is 60%.

Q: What about the Activity (Punta Toro virus [13]) of the same compound?
A: Its Activity is 60%.

Q: And the log10CCID50 (Pichinde virus [14])?
A: The log10CCID50 was 4.2.

Q: And the log10CCID50 (Pichinde virus [15])?
A: Its log10CCID50 is 6.

Q: What about the Activity (Punta Toro virus [16]) of the same compound?
A: The Activity was 20%.

Q: What about the EC50 (Junin virus) of the same compound?
A: The EC50 was 11 µM.
